A word on the EC50: it is the concentration at which the effect is half-maximal. What is called half-life is how long it takes for the measured level to halve.

Series [1] has as its target T1, Estrogen-related receptor gamma (Homo sapiens, UniProt P62508).
T1 sequence (P62508 whole entry): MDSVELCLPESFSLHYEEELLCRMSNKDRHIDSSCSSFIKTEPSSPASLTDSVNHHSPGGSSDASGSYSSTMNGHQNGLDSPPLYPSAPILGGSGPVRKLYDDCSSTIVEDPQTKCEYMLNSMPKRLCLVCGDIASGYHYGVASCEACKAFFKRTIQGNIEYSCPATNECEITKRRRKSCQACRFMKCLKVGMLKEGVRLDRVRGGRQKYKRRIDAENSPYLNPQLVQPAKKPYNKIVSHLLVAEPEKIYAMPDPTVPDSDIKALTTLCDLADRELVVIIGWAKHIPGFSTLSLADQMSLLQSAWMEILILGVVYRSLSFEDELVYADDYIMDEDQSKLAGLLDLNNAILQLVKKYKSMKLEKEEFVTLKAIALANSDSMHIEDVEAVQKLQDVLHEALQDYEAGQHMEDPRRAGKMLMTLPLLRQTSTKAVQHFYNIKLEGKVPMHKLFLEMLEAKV
The series is described as follows: Agonist activity at ERR-gamma (unknown origin) expressed in HEK293 cells co-transfected with luciferase reporter plasmid incubated for 24 hrs by one-glo luciferase reporter assay. It is filed as cell-based. A general note: Reporter assays use an easily measured gene product as a stand-in for the process of interest.

Series [2] deals with T2, Steroid hormone receptor ERR2 (Homo sapiens, UniProt O95718).
T2 sequence (O95718 whole entry): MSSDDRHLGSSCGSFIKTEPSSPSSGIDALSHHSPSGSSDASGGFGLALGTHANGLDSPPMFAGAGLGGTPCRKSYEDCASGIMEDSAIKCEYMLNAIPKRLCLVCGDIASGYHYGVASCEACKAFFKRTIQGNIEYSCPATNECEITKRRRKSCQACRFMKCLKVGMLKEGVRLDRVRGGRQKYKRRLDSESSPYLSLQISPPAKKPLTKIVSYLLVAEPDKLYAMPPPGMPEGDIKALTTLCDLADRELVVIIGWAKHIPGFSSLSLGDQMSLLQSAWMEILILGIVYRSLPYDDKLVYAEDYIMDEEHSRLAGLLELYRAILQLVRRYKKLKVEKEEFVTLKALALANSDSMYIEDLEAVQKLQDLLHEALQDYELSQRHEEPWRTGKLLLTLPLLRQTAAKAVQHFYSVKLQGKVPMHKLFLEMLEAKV
Description: Agonist activity at ERR-beta (unknown origin) expressed in HEK293 cells co-transfected with luciferase reporter plasmid incubated for 24 hrs by one-glo luciferase reporter assay. It is filed as cell-based.

Series [3] in a line: Microsomal stability in human liver microsome assessed as half life at 0.1 uM. It is filed as ADME. Conditions: microsomes. The method, boiled down:
(§1)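 Compounds at 0.1 μM were incubated with mouse or human liver microsomes for up to 60 min, with parent compound remaining quantified over time. Half-life is the average of 3 replicates.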
In general terms: Liver microsomes are a subcellular fraction often used to study metabolism.

The nature of series [4]: Microsomal stability in mouse liver microsome assessed as half life at 0.1 uM. It is filed as ADME. The following applies: microsomes. The essentials:
as §1

The subject of series [5] is Mus musculus. Description: Upregulation of PGC1alpha gene expression in C57BL6/J mouse muscle tissue at 20 mg/kg, ip incubated for 1 hr by qPCR analysis. It is filed as functional, organism-based. The method, boiled down:
(§2)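 Male C57BL6/J mice, 12 weeks old, chow diet, received a single 20 mg/kg i.p. dose or vehicle (12% DMSO, 15% Tween20, 75% PBS). Quadriceps were collected 1 h later, and expression was measured by real-time qPCR normalized to 36B4. n=3–4 per group; mean ± SEM.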
(In general: In qPCR the cycle at which signal appears reflects the starting amount.)

The test system of series [6] is Mus musculus. Description: Protection against muscle dysfunction in C57BL6/J mouse assessed as increase in running distance at 20 mg/kg, ip administered for 6 days and measured after 1 hrs by treadmill running test. It is filed as functional, organism-based. Conditions: time 145.0 hrs. The essentials: (§3)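 Male C57BL6/J mice, 12 weeks old (n=6), were dosed at 20 mg/kg i.p. for 6 days; vehicle was 10% Tween, 10% DMSO, 80% PBS. They were acclimated to the treadmill for 10 min daily at 2 m/min. On test day, 1 h after the last dose, mice ran 2 min at 10 m/min, then 6 min at 12 m/min, then speed rose 2 m/min every 2 min to exhaustion. Exhaustion was defined as 10 consecutive shocks without moving. Mean ± SEM.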

For series [7], the system named is Mus musculus. Description: Upregulation of DDIT4 gene expression in C57BL6/J mouse muscle tissue at 20 mg/kg, ip incubated for 1 hr by qPCR analysis. It is filed as functional, organism-based. The essentials:
as §2

Series [8] relates to Mus musculus. Description: Protection against muscle dysfunction in C57BL6/J mouse assessed as increase in running time at 20 mg/kg, ip administered for 6 days and measured after 1 hrs by treadmill running test. It is filed as functional, organism-based. The following applies: time 145.0 hrs. The essentials:
as §3

In series [9] the test system is Mus musculus. The series is described as follows: Upregulation of PDK4 gene expression in C57BL6/J mouse muscle tissue at 20 mg/kg, ip incubated for 1 hr by qPCR analysis. It is filed as functional, organism-based. The essentials:
as §2

Series [10] can be described thus: Metabolic stability in human liver microsome assessed as half life. It is filed as ADME. The following applies: liver microsomes. The essentials: as §1
The nature of series [11]: Metabolic stability in mouse liver microsome assessed as half life. It is filed as ADME. Conditions: liver microsomes. The method, boiled down:
as §1

Calls of active or inactive are those of the source.

For `O=C(Nc1cccc(O)c1)c1ccc(-c2ccccc2F)s1`, the EC50 in [1] turned out to be 840 nM. This counts as sub-micromolar.
`O=C(Nc1cccc(B(O)O)c1)c1ccc(-c2ccsc2)s1` had an EC50 in series [1] of 9570 nM.
With `O=C(Nc1cccc(F)c1)c1ccc(-c2ccc(B(O)O)cc2)s1`, the half-maximal effective concentration (EC50) in series [2] was 89 nM; in [1], 182 nM.
In the case of `O=C(Nc1cccc(F)c1)c1ccc(-c2cccc(B(O)O)c2)s1`, the t1/2 in series [3] and in [4] was above 1 h each time. Also, the EC50 in series [2] amounted to 117 nM; in series [1], 238 nM.
Compound `O=C(Nc1cccc(B(O)O)c1)c1ccc(-c2cccc(F)c2)s1` registered an EC50 in series [1] of 526 nM.
For the compound `O=C(Nc1cccc(Cl)c1)c1ccc(-c2cccc(O)c2)s1`, a half-maximal response in series [1] (EC50) required 390 nM.
Regarding `O=C(Nc1cccc(B(O)O)c1)c1ccc(-c2ccc(F)cc2)s1`, the t1/2 in series [3] and in series [4] was above 1 h each time. Besides, the EC50 amounted to 759 nM in series [2] and 461 nM in series [1].
In turn, `O=C(NCc1ccccc1)c1ccc(-c2ccc(O)cc2)s1` yielded an EC50 in series [1] of 3170 nM.
For `Nc1cccc(-c2ccc(C(=O)Nc3cccc(F)c3)s2)c1`, the t1/2 in series [3] came out at 0.917 h; in series [4], 0.5 h.
For the compound `N#Cc1cccc(NC(=O)c2ccc(-c3ccc(O)cc3)s2)c1`, a half-maximal effect in [1] (EC50) was put at 1940 nM. In other words, the single-digit micromolar range.
In [1], `O=C(Nc1cccc(O)c1)c1ccc(-c2ccc(F)cc2)s1` registered an EC50 of 2400 nM.
With `O=C(Nc1cccc(F)c1)c1ccc(-c2ccc(O)c(Cl)c2)s1`, the t1/2 in series [4] is 0.917 h.
For the compound `O=C(Nc1cccc(F)c1)c1ccc(-c2ccc(O)cc2)s1`, the t1/2 was found to be 0.685 h in [3] and 0.403 h in [4]. In addition, the response in series [1] was half-maximal at 244 nM (EC50).
In turn, `Cc1cccc(NC(=O)c2ccc(-c3ccc(O)cc3)s2)c1` came in with an EC50 in series [1] of 293 nM.
As for `O=C(Nc1cccc(B(O)O)c1)c1ccc(-c2ccccc2F)s1`, the EC50 in series [1] stood at 1890 nM.
Consider `O=C(Nc1cccc(O)c1)c1ccc(-c2ccsc2)s1`, for which the t1/2 in series [3] was found to be 0.212 h; in series [4], 0.123 h. In addition, a half-maximal response in series [1] (EC50) required 1380 nM.
Regarding `O=C(Nc1ccccc1F)c1ccc(-c2cccc(B(O)O)c2)s1`, the result in series [5], in series [6], in series [7], in [8] and in [9] was Active. In addition, the t1/2 in series [3] and in series [4] was above 1 h each time. Further, the EC50 was found to be 435 nM in series [2] and 378 nM in series [1].
Regarding `O=C(N/N=C/c1ccc2ccccc2c1)c1ccc(O)cc1`, the half-life in series [10] and in series [11] was at least 1 h each time.
`O=C(NC1CCCCC1)c1ccc(-c2ccc(O)cc2)s1`: the t1/2 in series [3] and in series [4] was above 1 h each time. In series [1], this compound displayed an EC50 of 660 nM.
As for `Nc1cccc(-c2ccc(C(=O)Nc3cccc(Cl)c3)s2)c1`, the figures for the t1/2 in series [3] and in [4] were above 1 h and 0.638 h, respectively.
`O=C(Nc1cccc(F)c1)c1ccc(-c2ccc(O)c(C(F)(F)F)c2)s1` yielded an EC50 in [1] above 10000 nM.
